Most compounds without a hit are left out; they make up all but 2.2% or so of the library.
TDP2 absorb: blocks human TDP2 phosphodiesterase activity; O95551; recombinant TDP2, T5PNP hydrolysis, p-nitrophenol absorbance 415 nm; inhibition, % at 12.8 µM; 370,000 compounds, 0.34% hits;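 active = inhibition above the mean of all tested compounds plus 3 SD, set per campaign, cut at about 25% in these data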
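Evaluation: % inhibition relative to enzyme-containing and enzyme-free wells. Material: recombinant human TDP2. Benchmarks: enzyme-free and DMSO wells. Timing: enzyme reaction with compound for 2 h at 37 °C. Compound dosing: 12.8 µM only. Measured by: p-Nitrophenol epi absorbance. Reagent: T5PNP substrate at 5 mM, a TopII-DNA adduct mimic. Replication: single well per compound.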
HTRA1 inh: blocks human HTRA1 serine peptidase. Q92743. recombinant HTRA1, FP-rhodamine activity-based probe, fluorescence polarization. inhibition, % at 5.96 µM. 340,000 compounds, 0.5% hits; in the data active = inhibition above about 36%
Target sequence (Q92743 whole entry, looked up): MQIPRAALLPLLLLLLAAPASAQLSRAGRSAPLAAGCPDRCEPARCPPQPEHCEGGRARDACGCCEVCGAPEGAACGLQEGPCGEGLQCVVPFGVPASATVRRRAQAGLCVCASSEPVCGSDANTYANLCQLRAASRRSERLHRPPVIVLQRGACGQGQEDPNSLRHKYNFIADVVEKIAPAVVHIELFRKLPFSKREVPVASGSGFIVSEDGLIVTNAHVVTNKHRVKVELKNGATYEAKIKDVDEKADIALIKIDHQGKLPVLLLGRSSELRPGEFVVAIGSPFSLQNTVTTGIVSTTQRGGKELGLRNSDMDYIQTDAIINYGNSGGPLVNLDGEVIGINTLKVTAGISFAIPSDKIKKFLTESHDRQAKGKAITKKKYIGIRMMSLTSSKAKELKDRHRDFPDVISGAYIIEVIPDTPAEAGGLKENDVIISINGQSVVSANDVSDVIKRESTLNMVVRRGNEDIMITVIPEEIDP
TCR CD3 inh: blocks the human TCR-CD3 interaction; inhibition, % at 9.4 µM; TAMRA-labeled TCR probe fluorescence, biochemical; 360,000 compounds, 0.37% hits; AID 651800; in the data active = inhibition above about 19%;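 note: recombinant mutant TCR 2C K166C tagged with TAMRA read by polarization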
mABHD4 FP: ABHD4 (mouse) inhibition, primary FP screen. AID 720543. inhibition, % at 8.92 µM. purified mABHD4, FP-Rh probe fluorescence polarization. Q8VD66. 370,000 compounds, 0.54% hits;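 active = inhibition exceeding the mean over every tested compound plus 3 SD, cut at about 30% in these data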
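Doses – 8.92 µM, single dose · Material – wild-type mouse ABHD4 protein · Replication – single well per compound (singlicate) · Measure – percent inhibition of probe binding, normalized to plate controls · Schedule – 45 min compound pre-incubation plus 60 min probe step, 25 °C · Detection – fluorescence polarization with parallel and perpendicular emission, 525/598 nm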
LEDGF integ inh: blocks HIV-1 LEDGF/p75-dependent DNA integration; 370,000 compounds, 0.64% hits; inhibition, % at 3.7 µM; TR-FRET IN-LEDGF/p75 DNA integration, Eu/Cy5;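 active = inhibition above the screen-wide mean plus 3 SD, cut at about 13% in these data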;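 note: signal is the Cy5 over europium emission ratio at 671 and 618 nm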
SIAE primary: human SIAE inhibition, primary screen | Q9HAT2 | SIAE FP-Rh probe binding, fluorescence polarization | inhibition, % at 9.66 µM | 370,000 compounds, 0.69% hits | AID 1053197;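 active = inhibition above a cutoff: mean of compounds within the control limits plus 3 SD of those, cut at about 17% in these data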
SIAE inh conf: human SIAE inhibition, confirmation | SIAE FP-Rh activity-based probe, fluorescence polarization | inhibition, % at 9.66 µM | shares compounds with SIAE primary | AID 1117263 | 2,300 compounds, 13% hits;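 active = mean inhibition of the replicates above the hit cutoff set in the primary screen, cut at about 17% in these data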;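 note: inhibitors lower polarization as more probe stays unbound to SIAE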
Large screens that a line does not name were inactive (follow-up assays come after a bar, where shown).

O=C(CSc1nnc(-c2ccc(F)cc2)o1)N1CCCC1	SIAE primary 20.7 | SIAE inh conf inactive
CC(=O)N1CCN(c2nc(-c3cccs3)nc3ccccc23)CC1	none
CC(C)C(OC(=O)CN1C(=O)COc2ccccc21)C(=O)NC1CCCCC1 (configuration not stated)	SIAE primary 18 | SIAE inh conf inactive
O=[N+]([O-])c1cc(C(F)(F)F)ccc1NCCc1c[nH]c2ccc(O)cc12	SIAE primary 17 | SIAE inh conf inactive
O=C(COC(=O)C1COc2ccccc2O1)NC(=O)NC1CCCCC1 (configuration not stated)	SIAE primary 46.9 | SIAE inh conf inactive
O=C(CN1C(=O)NC2(CCCCC2)C1=O)N1CCN(S(=O)(=O)c2cccc([N+](=O)[O-])c2)CC1	SIAE primary 18.4 | SIAE inh conf inactive
Cc1ccc(C(=O)NCC(c2ccco2)N2CCc3ccccc32)cc1 (configuration not stated)	SIAE primary 21 | SIAE inh conf inactive
COc1ccc(C(C)=O)cc1CSC(=S)N1CCSCC1	none (no result: HTRA1 inh)
Cc1nc2ccccc2c(=O)n1CCc1ccccc1	none
Cc1cc(O)ccc1Nc1cc(-c2cccc(N(C)C)c2)ncn1	none (no result: HTRA1 inh)
C[C@H]1[C@@H](NC(=O)/C=C/c2ccccc2)CC[C@@]23CCCN2C(=O)CCC[C@@H]13	none (no result: HTRA1 inh, TCR CD3 inh)
CC(C)n1cnc2cc(NCc3ccccc3O)ccc21	none
CCOC(=O)C1(Cc2ccccc2)CCN(Cc2ccccc2[N+](=O)[O-])CC1	none (no result: HTRA1 inh, TCR CD3 inh)
COC(=O)[C@]12C[C@H](CC(=O)NCCc3ccccc3OC)C(=O)N(CCc3ccc(OC)c(OC)c3)C1=C[C@H](C(C)(C)C)O[C@@H]2C	none (no result: HTRA1 inh, TCR CD3 inh)
C/C(=N\NC(=S)NC(C)C)c1cccc([N+](=O)[O-])c1	SIAE primary 20 | SIAE inh conf inactive
CCCCN(CC)CCCNC(=O)c1cn(C)c(=O)c2c1c1ccccc1n2C	SIAE primary 19 | SIAE inh conf inactive
Cc1ccnc(NC(=O)c2cccc(S(=O)(=O)NCc3ccccc3)c2)c1	SIAE primary 21 | SIAE inh conf inactive
O=C(NCC(c1ccccc1)c1ccccc1)[C@H](Cc1c[nH]c2ccccc12)NC1(C(=O)NC2CCCCC2)CCC1	none (no result: HTRA1 inh, TCR CD3 inh)
CC(=O)c1ccc(OC(=O)CCN2c3ccccc3Sc3ccccc32)cc1	SIAE primary 19 | SIAE inh conf inactive
CCN(CC)c1ccc(/C=N/N2CCN(Cc3ccccc3Cl)CC2)c(O)c1	SIAE primary 22 | SIAE inh conf inactive
CC1CCCCC12NC(=O)N(CC(=O)N1CCN(S(=O)(=O)c3ccc4c(c3)CCC4)CC1)C2=O (configuration not stated)	none
CCN1CCN(Cc2nc3ccc([N+](=O)[O-])cc3c(=O)n2-c2ccc(OC)cc2OC)CC1	SIAE primary 19 | SIAE inh conf inactive
COCCCN1C(=O)[C@H](CC(=O)N2CCOCC2)[C@]2(C(=O)OC)CCCCC=C12	none (no result: HTRA1 inh, TCR CD3 inh)
O=S1(=O)c2c(cccc2N2CCC[C@H]2CO)O[C@H]2CCN1C2	none (no result: HTRA1 inh, TCR CD3 inh)
CCOC(=O)Cn1nc(C)cc1NC(=O)c1cccnc1	none
C=CCN1C(=O)/C(=C\c2ccc(Cl)cc2)N=C1SCC(=O)NCCC	none
Cc1cccc(C(=O)NCC(c2ccco2)N2CCc3ccccc32)c1 (configuration not stated)	SIAE primary 22 | SIAE inh conf inactive
Cc1c(C(=O)Nc2c(N)nc(SCC(=O)NCC3CCCO3)[nH]c2=O)cccc1[N+](=O)[O-] (configuration not stated)	none
CSC[C@@H]1NC(=S)N(c2ccc(C)cc2)C1=O	SIAE primary 51.7 | SIAE inh conf inactive
CC(C)CN1C(=O)[C@]2(CC(=O)N(C)C2c2ccccc2)c2cc(-n3cc(CN(C)C)nn3)ccc21 (some centres not stated)	SIAE primary 18.3 (no result: HTRA1 inh, TCR CD3 inh) | SIAE inh conf inactive
O=C1CC(C(=O)O)(c2ccccc2)c2cccc(F)c21 (configuration not stated)	none
NNC(=O)c1sc2nc(N3CCOCC3)c3c(c2c1N)CCCC3	SIAE primary 18 (no result: HTRA1 inh) | SIAE inh conf inactive
CCCCCCSc1cccc(-c2nc3cc(C)ccn3c2NC2CCCCC2)c1	none
CC1CC(C)CN(S(=O)(=O)c2ccc3c(c2)oc(=O)n3CC(=O)NCCCOC(C)C)C1 (configuration not stated)	SIAE primary 18 | SIAE inh conf inactive
COc1ccc(-c2csc3ncnc(N4CCN(S(=O)(=O)c5ccc(C)c(C)c5)CC4)c23)cc1	SIAE primary 18 | SIAE inh conf inactive
CCOC(=O)[C@]12CCCCC/C=C\1N(CCc1ccc(Cl)cc1)C(=O)[C@H]2CC(=O)N1CCSCC1	none (no result: HTRA1 inh, TCR CD3 inh)
COc1cc(C(=O)N/N=C/c2cn(Cc3ccccc3)c3ccccc23)ccc1O	SIAE primary 25.1 | SIAE inh conf inactive
COc1cccc(-c2cc(CNC(=O)[C@H]3O[C@@H](n4cnc(C(N)=O)n4)[C@H](O)[C@@H]3O)no2)c1	SIAE primary 77 (no result: HTRA1 inh) | SIAE inh conf 80
S=C(Nc1cccnc1)Nc1cccc2cnccc12	none
COc1ccccc1OCCSc1nc2ccccc2n1CC(N)=O	SIAE primary 17 | SIAE inh conf inactive
CC(C)c1ccccc1NC(=S)NCC1(N(C)C)CCCCC1	none
Cc1cc(C)c(NS(=O)(=O)c2c(C(=O)N3CCOCC3)c(C)n(C)c2C)c(C)c1	SIAE primary 18 | SIAE inh conf inactive
COc1cccc(CNc2nccs2)c1O	SIAE primary 17.8 | SIAE inh conf inactive
CCOc1ccc(S(=O)(=O)n2cnc(C)c2)cc1	SIAE primary 17 | SIAE inh conf inactive
CC(=O)Nc1ccc(-c2ccnc3c2CC(C(=O)Nc2cccc(C(F)(F)F)c2)O3)cc1 (configuration not stated)	none (no result: HTRA1 inh)
COc1ccc(/C=C/c2ccc3c(Br)ccc(O)c3n2)cc1	none
COC(=O)C1=C(NC(=O)COc2ccc(Cl)cc2Cl)CCS1	SIAE primary 20 | SIAE inh conf inactive
N#Cc1c(SCC(=O)Nc2nc3ccc(Br)cc3s2)sc2c(O)cc(=O)[nH]c12	none
Cc1cc(C)nc(/N=C(\N)Nc2ccc3c(c2)OCCO3)n1	SIAE primary 18 | SIAE inh conf inactive
CC(C)Nc1nnc(SCC(=O)Nc2ccc3c(c2)C(=O)c2ccccc2C3=O)s1	SIAE primary 27 | SIAE inh conf inactive
Cc1cnc(C(=O)Oc2ccc(-c3ccccc3)cc2)cn1	SIAE primary 17 | SIAE inh conf inactive
COc1ccccc1CNC(=O)COC(=O)c1cc(C)nc2ccccc12	none
COC(=O)C1=C(C)N(Cc2cccc(C(F)(F)F)c2)C(=NCc2ccc(OC)cc2)NC1c1ccc(Cl)cc1 (configuration not stated)	none (no result: HTRA1 inh)

Assay outcomes as filed in PubChem.
